Measured values taken from ChEMBL document CHEMBL4270554, “Discovery of the cancer cell selective dual acting anti-cancer agent (Z)-2-(1H-indol-3-yl)-3-(isoquinolin-5-yl)acrylonitrile (A131)” (Eur J Med Chem, 2018).

Legend:
[1] = tested on: U2OS; test: Antiproliferative activity against human U2OS cells after 72 hrs by MTT assay; assay type: functional
In short: (§1)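 Cells cultured at 37 °C, 5% CO₂ in medium with 10% FBS and penicillin/streptomycin, used within 12-20 passages. Seeded at 2.5×10^3 cells/well for 24 h, then compound added from DMSO stocks at 200-fold final concentration (final DMSO 0.5% v/v). After 72 h, 0.5 mg/mL MTT for 3 h, formazan dissolved in DMSO, A570 read. IC50 from sigmoidal fit; three independent determinations.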

[2] = tested on: HeLa; test: Induction of autophagy in human HeLa cells assessed as increase in LC3-2 to LC3-1 ratio at 5 uM after 6 hrs by immunoblot analysis relative to control; assay type: functional
In short: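 HeLa cells were exposed for 6 h to the compound at 0.625, 1.25, 2.5, 5 or 10 µM, or to DMSO. Cells were lysed in 1% Triton buffer (pH 8.0) with protease and phosphatase inhibitors. Lysates were resolved by 14% SDS-PAGE and immunoblotted for LC3, with β-actin probed. The LC3-II/LC3-I band-intensity ratio was expressed relative to the DMSO control.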

[3] = Half life in pooled female rat liver microsomes at 3 uM preincubated for 5 mins followed by NADPH addition measured after 45 mins by LC-MS/MS method; assay type: ADME, microsome
In short: (§2)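 Pooled female or male rat liver microsomes (0.3 mg protein/mL) with 3 μM substrate in 0.1 M phosphate buffer pH 7.4, pre-incubated 5 min at 37 °C, started with 1 mM NADPH. Samples at 0-45 min quenched in cold acetonitrile with internal standard, analysed by LC-MS/MS. Triplicates; midazolam positive control, no-NADPH negative control.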

[4] = Antiproliferative activity against human NCC59 cells after 72 hrs by MTT assay; assay type: functional; in short: as §1
[5] = Antiproliferative activity against human AC10 cells at 50 uM after 72 hrs by MTT assay; assay type: cell-based
[6] = tested on: HeLa; test: Induction of autophagy in human HeLa cells assessed as increase in LC3-2 to LC3-1 ratio at 1.25 uM after 6 hrs by immunoblot analysis relative to control; assay type: functional
In short: (§3)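 HeLa cells exposed 6 h to test agent (0.625–10 μM series) or chloroquine (1.25–100 μM series) vs DMSO; lysed in 1% Triton buffer (25 mM Tris pH 8.0, 150 mM NaCl, DTT, protease/phosphatase inhibitors), 14% SDS-PAGE, immunoblot with anti-LC3, anti-pH3(Ser10), β-actin loading. LC3-II/LC3-I band intensity ratio expressed relative to DMSO control.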

[7] = tested on: hTERT-BJ; test: Inhibition of mitotic progression in human hTERT-BJ cells transformed with hTert, small t, shRNAs against p53 and pRb and H-RasV12-ER assessed as increase in phosphorylated histone H3 (Ser10) level at 5 uM after 24 hrs by immunoblot analysis relative to control; assay type: functional
In short: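 Fully transformed BJ fibroblasts (hTert, small t, shRNAs to p53 and pRb, H-RasV12-ER) treated 24 h at 5 μM. Immunoblot protocol as for HeLa. pH3 (Ser10) band intensity expressed as fold of DMSO control; under 2-fold counted as insignificant.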

[8] = tested on: Huh-7; test: Antiproliferative activity against human HuH7 cells after 72 hrs by MTT assay; assay type: functional; details: Huh-7, 72 h; in short: as §1
[9] = Antiproliferative activity against human BJ cells after 72 hrs by MTT assay; assay type: cell-based; in short: as §1
[10] = tested on: NUGC-3; test: Antiproliferative activity against human NUGC3 cells after 72 hrs by MTT assay; assay type: functional; details: NUGC-3, 72 h; in short: as §1
[11] = tested on: HeLa; test: Potency index, ratio of autophagy induction of test compound to chloroquine in human HeLa cells; assay type: functional
[12] = tested on: MKN-45; test: Antiproliferative activity against human MKN45 cells after 72 hrs by MTT assay; assay type: functional; details: MKN-45, 72 h; in short: as §1
[13] = tested on: HT-29; test: Antiproliferative activity against human HT-29 cells after 72 hrs by MTT assay; assay type: functional; details: HT-29, 72 h; in short: as §1
[14] = tested on: DLD-1; test: Antiproliferative activity against human DLD1 cells after 72 hrs by MTT assay; assay type: functional; details: DLD-1, 72 h; in short: as §1
[15] = tested on: HCT-15; test: Antiproliferative activity against human HCT15 cells after 72 hrs by MTT assay; assay type: functional; details: HCT-15, 72 h; in short: as §1
[16] = Half life in pooled male rat liver microsomes at 3 uM preincubated for 5 mins followed by NADPH addition measured after 45 mins by LC-MS/MS method; assay type: ADME, microsome; in short: as §2
[17] = tested on: HCT-116; test: Antiproliferative activity against human HCT116 cells after 72 hrs by MTT assay; assay type: functional; details: HCT-116, 72 h; in short: as §1
[18] = tested on: HeLa; test: Induction of autophagy in human HeLa cells assessed as increase in LC3-2 to LC3-1 ratio at 2.5 uM after 6 hrs by immunoblot analysis relative to control; assay type: functional; in short: as §3
[19] = tested on: TAMH; test: Antiproliferative activity against mouse TAMH cells at 50 uM after 72 hrs by MTT assay; assay type: cell-based
[20] = Antiproliferative activity against human WI38 cells after 72 hrs by MTT assay; assay type: cell-based; details: WI-38 cells; in short: as §1
[21] = tested on: AGS; test: Antiproliferative activity against human AGS cells after 72 hrs by MTT assay; assay type: functional; in short: as §1
[22] = tested on: SCH; test: Antiproliferative activity against human SCH cells after 72 hrs by MTT assay; assay type: functional; in short: as §1
[23] = tested on: Salmonella typhimurium; test: Genotoxicity in Salmonella typhimurium TA98 after 48 hrs in presence of S9 fraction by Ames test; assay type: toxicity, organism-based; details: salmonella enterica subsp. enterica serovar typhimurium, s9, 48 h
[24] = tested on: SNU-16; test: Antiproliferative activity against human SNU16 cells after 72 hrs by MTT assay; assay type: functional; details: SNU-16, 72 h; in short: as §1
[25] = tested on: HCT-15; test: Antitumor activity against human HCT15 cells xenografted in BALB/c athymic nu/nu mouse assessed as tumor growth inhibition at 20 mg/kg, ip bid administered 12 days relative to control; assay type: functional; details: HCT-15, ip, 288 h, read-out: TGI
In short: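 Female BALB/c nu/nu mice (5-7 weeks) given 5×10^6 HCT15 cells subcutaneously in flank. At 100–300 mm³, randomized into groups of 6. Dosed IP twice daily for 12 days at 20 mg/kg in 10% DMSO, 50% PEG400, deionized water pH 5.0, vs vehicle. Tumor volumes tracked; mean ± SEM, two-way ANOVA vs vehicle.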

[26] = Antiproliferative activity against human ARPE19 cells after 72 hrs by MTT assay; assay type: cell-based; details: ARPE-19 cells; in short: as §1
[27] = tested on: MDA-MB-231; test: Antiproliferative activity against human MDA-MB-231 cells after 72 hrs by MTT assay; assay type: functional; details: MDA-MB-231, 72 h; in short: as §1
[28] = Intrinsic clearance in pooled male rat liver microsomes assessed per mg protein at 3 uM preincubated for 5 mins followed by NADPH addition measured after 45 mins by LC-MS/MS method; assay type: ADME, microsome; details: read-out: CLH
In short: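 Pooled female or male rat liver microsomes (0.3 mg protein/mL) with substrate at final 3 μM in 0.1 M phosphate pH 7.4. Pre-incubated 5 min at 37 °C, then started with NADPH (final 1 mM). Sampled at 0–45 min in triplicate, quenched with cold acetonitrile plus internal standard. Parent measured by LC-MS/MS. Midazolam as positive control; no-NADPH negative control.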

[29] = Antiproliferative activity against human SGCC-GC38 cells after 72 hrs by MTT assay; assay type: functional; in short: as §1

N#C/C(=C\c1cccc2cnccc12)c1c[nH]c2ccccc12
GI50 [1]: 1.5 µM | fold change (FC) [2]: 4.3 | half-life at 3 µM [3]: 40.2 min | GI50 [4]: 0.9 µM | Activity [5]: 77.6% | fold change (FC) [6]: 2.3 | fold change (FC) [7]: 7.3 | GI50 [8]: 1.2 µM | GI50 at 72 h [9]: 8.1 µM | GI50 [10]: 1 µM | Ratio [11]: 4 - 10 | GI50 [12]: 1 µM | GI50 [13]: 0.9 µM | GI50 [14]: 1.2 µM | GI50 [15]: 0.5 µM | half-life at 3 µM [16]: 7.7 min | GI50 [17]: 1.8 µM | fold change (FC) [18]: 3 | Activity [19]: 57.3% | GI50 at 72 h [20]: 3.4 µM | GI50 [21]: 1.1 µM | GI50 [22]: 1.7 µM | Activity [23]: Non-Toxic | GI50 [24]: 1 µM | inhibition in vivo at 20 mg/kg [25]: 74% | GI50 at 72 h [26]: > 10 µM | GI50 [27]: 1.1 µM | microsomal CLint at 3 µM [28]: 299 µL/min/mg | GI50 [29]: 1.9 µM
